# The source made the active and inactive calls. The calls are words filed in the database; no cut-off is given here.
# Tests used:
# [1] = system: Human alphaherpesvirus 2; test: Antiviral activity against HSV2 G infected in human lung fibroblast assessed as inhibition of virus-induced cytopathic effect at 0.32 to 100 uM; type: functional, organism-based; conditions: strain G
# Summary of the method: (§1)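 Confluent cell cultures were infected with 100 CCID50 of virus in the presence of test compound at 100, 40, 8, 1.6 and 0.32 μM. Cytopathic effect was scored once it was complete in untreated infected controls.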
# [2] = Antioxidant activity assessed as inhibition of AAPH-induced linoleic acid lipid peroxidation by measuring conjugated diene hydroperoxide level; type: functional; parameters: concentration or dose not given beside the values
# Summary of the method: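 Linoleic acid sodium salt (10 μL of 16 mM) in 0.05 M phosphate buffer pH 7.4 at 37 °C. Oxidation started under air with 50 μL of 40 mM AAPH. Conjugated diene hydroperoxide formation followed as absorbance rise at 234 nm; control contains the same DMSO level. At least triplicate.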
# [3] = system: Mammalian orthoreovirus 1; test: Antiviral activity against Reovirus-1 infected in african green monkey Vero cells assessed as inhibition of virus-induced cytopathic effect at 0.32 to 100 uM; type: functional, organism-based; summary of the method: as §1
# [4] = system: Feline coronavirus; test: Antiviral activity against Feline coronavirus infected in feline CRFK cells assessed as inhibition of virus-induced cytopathic effect at 0.32 to 100 uM; type: functional, organism-based; summary of the method: as §1
# [5] = system: Vesicular stomatitis virus; test: Antiviral activity against Vesicular stomatitis virus infected in human cervix carcinoma cells assessed as inhibition of virus-induced cytopathic effect at 0.32 to 100 uM; type: functional, organism-based
# Summary of the method: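 Confluent human cervix carcinoma (HeLa) cultures received 100 CCID50 of VSV together with the compound at 100, 40, 8, 1.6 or 0.32 μM. Cytopathicity was read at the point of full CPE in infected, untreated control wells.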
# [6] = system: Sindbis virus; test: Antiviral activity against Sindbis virus infected in african green monkey Vero cells assessed as inhibition of virus-induced cytopathic effect at 0.32 to 100 uM; type: functional, organism-based; summary of the method: as §1
# [7] = system: Radical scavenging activity; test: Antioxidant activity assessed as DPPH free radical scavenging activity at 100 uM after 20 mins by spectrophotometric analysis; type: functional
# Summary of the method: (§2)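 0.05 mM DPPH in absolute ethanol mixed with an equal volume of compound in DMSO (final 100 μM). Shaken and left 20 or 60 min, then absorbance read at 517 nm and percent activity calculated. Three replicates, averaged.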
# [8] = system: Coxsackievirus B4; test: Antiviral activity against Coxsackievirus B4 infected in african green monkey Vero cells assessed as inhibition of virus-induced cytopathic effect at 0.32 to 100 uM; type: functional, organism-based; summary of the method: as §1
# [9] = system: Radical scavenging activity; test: Antioxidant activity assessed as DPPH free radical scavenging activity at 100 uM after 60 mins by spectrophotometric analysis; type: functional; summary of the method: as §2
# [10] = system: Influenza A virus; test: Antiviral activity against Influenza A virus H1N1 infected in MDCK cells assessed as inhibition of virus-induced cytopathic effect at 0.32 to 100 uM; type: functional, organism-based
# Summary of the method: (§3)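 Confluent MDCK monolayers were infected in the presence of the compound at 100, 40, 8, 1.6 and 0.32 μM. Viral cytopathicity was scored once it was complete in untreated infected control cultures.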
# [11] = system: Respiratory syncytial virus; test: Antiviral activity against RSV infected in human cervix carcinoma cells assessed as inhibition of virus-induced cytopathic effect at 0.32 to 100 uM; type: functional, organism-based; summary of the method: as §1
# [12] = system: Punta Toro virus; test: Antiviral activity against Punta Toro virus infected in african green monkey Vero cells assessed as inhibition of virus-induced cytopathic effect at 0.32 to 100 uM; type: functional, organism-based; summary of the method: as §1
# [13] = system: Vaccinia virus; test: Antiviral activity against Vaccinia virus infected in human lung fibroblast assessed as inhibition of virus-induced cytopathic effect at 0.32 to 100 uM; type: functional, organism-based; conditions: Orthopoxvirus vaccinia
# [14] = system: Human immunodeficiency virus 2; test: Antiviral activity against HIV2 ROD infected in human CEM cells assessed as inhibition of virus-induced CEM giant cell formation at 0.32 to 100 uM after 4 days; type: functional, organism-based; conditions: ISOLATE ROD, CCRF-CEM
# Summary of the method: (§4)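 CEM cells (~3 × 10^5 cells/cm³) exposed to 100 CCID50/ml of virus and seeded into wells holding compound dilutions. Incubated 4 days at 37 °C, then giant cell formation examined microscopically.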
# [15] = system: Influenza B virus; test: Antiviral activity against Influenza B virus infected in MDCK cells assessed as inhibition of virus-induced cytopathic effect at 0.32 to 100 uM; type: functional, organism-based; summary of the method: as §3
# [16] = system: Vesicular stomatitis virus; test: Antiviral activity against VSV infected in human lung fibroblast assessed as inhibition of virus-induced cytopathic effect at 0.32 to 100 uM; type: functional, organism-based
# [17] = system: Coxsackievirus B4; test: Antiviral activity against Coxsackievirus B4 infected in human cervix carcinoma cells assessed as inhibition of virus-induced cytopathic effect at 0.32 to 100 uM; type: functional, organism-based; summary of the method: as §1
# [18] = system: Human respirovirus 3; test: Antiviral activity against Parainfluenza virus 3 infected in african green monkey Vero cells assessed as inhibition of virus-induced cytopathic effect at 0.32 to 100 uM; type: functional, organism-based; summary of the method: as §1
# [19] = system: HeLa; test: Cytostatic activity against human HeLa cells after 3 days by coulter counter analysis; type: functional, cell-based; conditions: 72 h
# Summary of the method: (§5)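 300,000–500,000 cells/ml mixed 1:1 with compound dilutions and incubated at 37 °C for 2 days (L1210) or 3 days (CEM, HeLa). Cell number counted with a Coulter counter; HeLa trypsinized before counting.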
# [20] = system: Felid alphaherpesvirus 1; test: Antiviral activity against Feline herpesvirus infected in feline CRFK cells assessed as inhibition of virus-induced cytopathic effect at 0.32 to 100 uM; type: functional, organism-based; summary of the method: as §1
# [21] = system: Human immunodeficiency virus 1; test: Antiviral activity against HIV1 3B infected in human CEM cells assessed as inhibition of virus-induced CEM giant cell formation at 0.32 to 100 uM after 4 days; type: functional, organism-based; conditions: CCRF-CEM; summary of the method: as §4
# [22] = system: HCT-116; test: Cytostatic activity against human HCT116 cells after 72 hrs by MTT assay; type: functional, cell-based; conditions: HCT-116, 72 h
# Summary of the method: (§6)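 Monolayers in DMEM with 10% FBS, 2 mM L-glutamine and penicillin/streptomycin, 37 °C, 5% CO2. Seeded at 1–3 × 10^4 cells/ml, then compound added in tenfold dilutions (10⁻⁸–10⁻⁴ M) for 72 h. MTT read at 570 nm; percent growth taken against time-zero and untreated controls. IC50 by linear regression; quadruplicate, at least two experiments.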
# [23] = system: Glycine max; test: Inhibition of soybean LOX assessed as conversion of sodium linoleate to 13- hydroperoxylinoleic acid at 100 uM
# [24] = system: CCRF-CEM; test: Cytostatic activity against human CEM cells after 3 days by coulter counter analysis; type: functional, cell-based; conditions: 72 h; summary of the method: as §5
# [25] = system: NCI-H460; test: Cytostatic activity against human NCI-H460 cells after 72 hrs by MTT assay; type: functional, cell-based; conditions: NCI-H460, 72 h; summary of the method: as §6
# [26] = system: MCF7; test: Cytostatic activity against human MCF7 cells after 72 hrs by MTT assay; type: functional, cell-based; conditions: MCF7, 72 h; summary of the method: as §6
# [27] = system: Human alphaherpesvirus 1; test: Antiviral activity against HSV1 KOS infected in human lung fibroblast assessed as inhibition of virus-induced cytopathic effect at 0.32 to 100 uM; type: functional, organism-based; summary of the method: as §1
# [28] = system: L1210; test: Cytostatic activity against mouse L1210 cells after 2 days by coulter counter analysis; type: functional, cell-based; conditions: L1210, 48 h; summary of the method: as §5
# [29] = system: Influenza A virus; test: Antiviral activity against Influenza A virus H3N2 infected in MDCK cells assessed as inhibition of virus-induced cytopathic effect at 0.32 to 100 uM; type: functional, organism-based; summary of the method: as §3
# [30] = dose or concentration not given here
Structure (SMILES),inhibition [1],inhibition [3],inhibition [4],inhibition [5],inhibition [6],Activity [7],inhibition [8],Activity [9],inhibition [10],inhibition [11],inhibition [12],inhibition [13],inhibition [14],inhibition [15],inhibition [16],inhibition [17],inhibition [18],IC50 [19] [µM],inhibition [20],inhibition [21],also measured
CC(C)Cc1ccc(C(C)C(=O)NNC(=O)NOCc2ccccc2)cc1 (centres undefined),inactive,inactive,inactive,inactive,inactive,inactive,inactive,inactive,inactive,inactive,inactive,inactive,inactive,inactive,inactive,inactive,inactive,178,inactive,inactive,"inhibition [2, 30]: 100%; IC50 [22]: 76 µM; inhibition [23]: inactive; IC50 [24]: ≥ 250 µM; IC50 [25]: > 100 µM; IC50 [26]: 50 µM; inhibition [27]: inactive; IC50 [28]: 192 µM; inhibition [29]: inactive"
CC(C)Cc1ccc(C(C)C(=O)NNC(=O)NCC2CCCCC2)cc1 (centres undefined),inactive,inactive,inactive,inactive,inactive,3%,inactive,6%,inactive,inactive,inactive,inactive,inactive,inactive,inactive,inactive,inactive,142,inactive,inactive,"inhibition [2, 30]: 16%; IC50 [22]: 21 µM; inhibition [23]: 25%; IC50 [24]: 26 µM; IC50 [25]: 29 µM; IC50 [26]: 13 µM; inhibition [27]: inactive; IC50 [28]: 44 µM; inhibition [29]: inactive"
CC(C(=O)NNC(=O)NOCc1ccccc1)c1cccc(Cc2ccccc2)c1 (centres undefined),inactive,inactive,inactive,inactive,inactive,3%,inactive,6%,inactive,inactive,inactive,inactive,inactive,inactive,inactive,inactive,inactive,78,inactive,inactive,inhibition [2]: inactive; IC50 [22]: 56 µM; inhibition [23]: inactive; IC50 [24]: 101 µM; IC50 [25]: 82 µM; IC50 [26]: 41 µM; inhibition [27]: inactive; IC50 [28]: 79 µM; inhibition [29]: inactive
CC(C(=O)NNC(=O)NNC(=O)NOCc1ccccc1)c1cccc(Cc2ccccc2)c1 (centres undefined),inactive,inactive,inactive,inactive,inactive,10%,inactive,19%,inactive,inactive,inactive,inactive,inactive,inactive,inactive,inactive,inactive,76,inactive,inactive,"inhibition [2, 30]: 100%; IC50 [22]: 64 µM; inhibition [23]: inactive; IC50 [24]: 96 µM; IC50 [25]: > 100 µM; IC50 [26]: 19 µM; inhibition [27]: inactive; IC50 [28]: 102 µM; inhibition [29]: inactive"
CC(C)Cc1ccc(C(C)C(=O)NNC(=O)NCc2ccccc2)cc1 (centres undefined),inactive,inactive,inactive,inactive,inactive,inactive,inactive,inactive,inactive,inactive,inactive,inactive,inactive,inactive,inactive,inactive,inactive,173,inactive,inactive,"inhibition [2, 30]: 12%; IC50 [22]: 34 µM; inhibition [23]: inactive; IC50 [24]: 74 µM; IC50 [25]: 59 µM; IC50 [26]: 29 µM; inhibition [27]: inactive; IC50 [28]: 110 µM; inhibition [29]: inactive"
CC(C)Cc1ccc(C(C)C(=O)NNC(=O)NNC(=O)NO)cc1 (centres undefined),inactive,inactive,inactive,inactive,inactive,24%,inactive,46%,inactive,inactive,inactive,inactive,inactive,inactive,inactive,inactive,inactive,> 250,inactive,inactive,"inhibition [2, 30]: 15%; IC50 [22]: > 100 µM; inhibition [23]: inactive; IC50 [24]: > 250 µM; IC50 [25]: > 100 µM; IC50 [26]: > 100 µM; inhibition [27]: inactive; IC50 [28]: > 250 µM; inhibition [29]: inactive"

# Source: ChEMBL document CHEMBL2010803, “Novel NSAID 1-acyl-4-cycloalkyl/arylsemicarbazides and 1-acyl-5-benzyloxy/hydroxy carbamoylcarbazides as potential anticancer agents and antioxidants” (Eur J Med Chem, 2012)
